Source: ChEMBL document CHEMBL1149260, “Synthesis of tropeines and allosteric modulation of ionotropic glycine receptors” (J Med Chem, 2004)
pIC50: −log10 of the molar value.

What was measured:
[1] = molecular target: T1, Serotonin 3 (5-HT3) receptor (Rattus norvegicus, UniProt P35563+Q9JJ16); assay: Displacement of [3H]granisetron from 5HT3 receptor in Wistar rat cerebral cortex synaptosomal membranes; format: cell membranes, Membrane
T1 sequence (P35563 whole entry): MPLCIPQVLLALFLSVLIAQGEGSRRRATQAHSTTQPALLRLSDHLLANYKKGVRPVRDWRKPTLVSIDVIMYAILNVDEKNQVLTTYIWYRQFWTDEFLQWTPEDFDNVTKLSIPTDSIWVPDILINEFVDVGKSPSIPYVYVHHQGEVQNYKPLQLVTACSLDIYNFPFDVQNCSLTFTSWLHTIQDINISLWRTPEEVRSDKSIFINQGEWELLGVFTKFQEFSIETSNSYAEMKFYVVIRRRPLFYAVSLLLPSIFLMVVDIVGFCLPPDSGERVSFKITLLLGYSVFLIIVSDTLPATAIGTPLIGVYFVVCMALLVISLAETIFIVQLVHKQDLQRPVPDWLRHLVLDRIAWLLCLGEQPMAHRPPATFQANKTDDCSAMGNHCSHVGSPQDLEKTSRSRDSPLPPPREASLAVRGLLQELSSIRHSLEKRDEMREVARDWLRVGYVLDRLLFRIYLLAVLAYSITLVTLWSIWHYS
T1 sequence (Q9JJ16 whole entry): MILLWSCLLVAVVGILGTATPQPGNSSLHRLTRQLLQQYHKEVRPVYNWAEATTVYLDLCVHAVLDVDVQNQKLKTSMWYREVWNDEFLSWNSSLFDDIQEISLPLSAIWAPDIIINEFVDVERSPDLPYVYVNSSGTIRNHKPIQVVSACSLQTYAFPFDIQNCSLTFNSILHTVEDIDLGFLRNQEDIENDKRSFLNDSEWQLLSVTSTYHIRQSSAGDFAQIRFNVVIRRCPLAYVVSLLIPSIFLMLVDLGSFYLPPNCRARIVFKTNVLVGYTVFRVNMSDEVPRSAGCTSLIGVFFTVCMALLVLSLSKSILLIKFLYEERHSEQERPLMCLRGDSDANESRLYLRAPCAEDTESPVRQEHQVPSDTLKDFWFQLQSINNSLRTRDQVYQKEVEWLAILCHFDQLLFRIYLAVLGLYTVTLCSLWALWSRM
How it was run: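 Male Wistar rat cerebral cortex plus hippocampus synaptosomal membranes, in 10 mM HEPES with 140 mM NaCl (pH 7.5). Incubated with 0.3 nM [3H]granisetron and varied tropeine concentrations for 2.5 h on ice. Nonspecific binding defined with 10 µM granisetron. Duplicate aliquots filtered on PEI-presoaked GF/B filters. Displacement curves fitted with variable slopes; 3-6 experiments.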

Rattus norvegicus = organism: Rattus norvegicus; assay: Displacement of [3H]strychnine from glycine receptor in Wistar rat spinal cord synaptosomal membranes; format: cell membranes; details: Membrane
[2] = molecular target: Serotonin 3 (5-HT3) receptor (Rattus norvegicus) (UniProt P35563+Q9JJ16); assay: Selectivity for glycine receptor measured as KA over 5HT3 receptor measured as IC50 in Wistar rat synaptosomal membranes; format: cell membranes

SMILES | pIC50 [1] | -Log KA (Rattus norvegicus) | Selectivity ratio [2]
CN1[C@@H]2CC[C@H]1C[C@H](OC(=O)c1ccccc1)C2 (stereo in doubt; 7) [listing 1 of 2 here] | 6.30 | – | –
CN1[C@@H]2CC[C@H]1C[C@@H](OC(=O)c1cc(Cl)cc(Cl)c1)C2 | – | 5.99 | –
CC1(C)Cc2cc(Cl)cc(C(=O)O[C@H]3C[C@H]4CC[C@@H](C3)N4)c2O1 | 7.25 | 7.74 | 3.37
O=C(O[C@H]1C[C@H]2CC[C@@H](C1)N2)c1ccccc1 (stereo in doubt; 4a) [listing 1 of 2 here] | 5.81 | – | –
CN1[C@@H]2CC[C@H]1C[C@H](OC(=O)c1cccc([N+](=O)[O-])c1)C2 | – | 5.84 | –
COc1cccc(C(=O)O[C@@H]2C[C@H]3CC[C@@H](C2)N3)c1 | 6.58 | 8.11 | 33.5
Nc1cccc(C(=O)O[C@@H]2C[C@H]3CC[C@@H](C2)N3)c1 | 6.24 | 7.23 | 10.3
O=C(O[C@@H]1C[C@H]2CC[C@@H](C1)N2)c1cccc(Cl)c1 | 6.16 | 7.65 | 33.7
O=C(O[C@H]1C[C@H]2CC[C@@H](C1)N2)c1ccccc1 (stereo in doubt; 4a) [listing 2 of 2 here] | – | 7.98 | 161
CN1[C@@H]2CC[C@H]1C[C@H](OC(=O)c1cccc(Cl)c1)C2 | 7.17 | 6.31 | 0.15
CN1[C@@H]2CC[C@H]1C[C@@H](NC(=O)c1cc(Cl)cc3c1OC(C)(C)C3)C2 | – | 6.57 | –
CN1[C@@H]2CC[C@H]1C[C@H](OC(=O)c1ccccc1)C2 (stereo in doubt; 2a) [listing 1 of 2 here] | 6.53 | – | –
COc1cccc(C(=O)O[C@@H]2C[C@H]3CC[C@@H](C2)N3C)c1 | 7.15 | 7.08 | 0.87
CN1[C@@H]2CC[C@H]1C[C@H](OC(=O)c1ccc([N+](=O)[O-])cc1)C2 | 5.98 | 5.29 | 0.2
CCc1ccc(C(=O)O[C@@H]2C[C@H]3CC[C@@H](C2)N3C)cc1 | 6.74 | 5.34 | 0.04
O=C(O[C@H]1C[C@H]2CC[C@@H](C1)N2)c1ccccc1 (stereo in doubt; 8) [listing 1 of 2 here] | 6.00 | – | –
CN1[C@@H]2CC[C@H]1C[C@H](NC(=O)c1ccccc1)C2 | – | 4.8 | –
COc1cc(C(=O)O[C@@H]2C[C@H]3CC[C@@H](C2)N3C)cc(OC)c1OC | 6.64 | 5.97 | 0.23
CCN1[C@@H]2CC[C@H]1C[C@@H](OC(=O)c1ccccc1)C2 | 6.14 | 6.14 | 0.98
CN1[C@@H]2CC[C@H]1C[C@@H](OC(=O)c1cc(Cl)cc3c1OC(C)(C)C3)C2 | 8.14 | 6.63 | 0.03
CN1[C@@H]2CC[C@H]1C[C@H](OC(=O)c1ccccc1)C2 (stereo in doubt; 2a) [listing 2 of 2 here] | – | 6.39 | 0.78
CN1[C@@H]2CC[C@H]1C[C@H](OC(=O)c1ccccc1)C2 (stereo in doubt; 7) [listing 2 of 2 here] | – | 5.77 | 0.3
O=C(O[C@H]1C[C@H]2CC[C@@H](C1)N2)c1ccccc1 (stereo in doubt; 8) [listing 2 of 2 here] | – | 5.96 | 0.98
CN1[C@@H]2CC[C@H]1C[C@H](OC(=O)c1ccc(C(C)(C)C)cc1)C2 | – | 4.53 | –
